Source: ChEMBL document CHEMBL1629487, “Synthesis and in vitro antimicrobial evaluation of novel fluoroquinolone derivatives” (2010)
Converted amounts (≈) assume the structure as drawn.

What was measured:
[1] = system: Streptococcus mitis; experiment: Antimicrobial activity against Streptococcus mitis ATCC 6249 after 18 to 24 hrs by microbroth dilution method; type: functional
In short: (§1)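 Bacteria were cultured in Mueller Hinton broth in 96-well microtiter plates, and the suspensions were added to MHB containing varying concentrations of test compound. Plates were incubated at 37 °C for 18–24 h, then read visually with a reading mirror and spectrophotometrically at 450 nm. MIC was taken as the lowest concentration giving complete suppression of visible growth.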

[2] = system: Aeromonas hydrophila; experiment: Antimicrobial activity against Aeromonas hydrophila ATCC 7966 after 18 to 24 hrs by microbroth dilution method; type: functional; in short: as §1
[3] = system: Vibrio parahaemolyticus; experiment: Antimicrobial activity against Vibrio parahaemolyticus ATCC 17802 after 18 to 24 hrs by microbroth dilution method; type: functional; in short: as §1
[4] = system: Proteus mirabilis; experiment: Antimicrobial activity against Proteus mirabilis ATCC 7002 after 18 to 24 hrs by microbroth dilution method; type: functional; in short: as §1
[5] = system: Salmonella paratyphi; experiment: Antimicrobial activity against Salmonella paratyphi A ATCC 9150 after 18 to 24 hrs by microbroth dilution method; type: functional, Salmonella enterica subsp. enterica serovar Paratyphi A; settings: Salmonella enterica
In short: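 Broth microdilution in 96-well plates; bacteria grown in Mueller Hinton broth with varying concentrations of test compound, incubated at 37 °C for 18–24 h. Plates read visually with a reading mirror and spectrophotometrically at 450 nm. MIC taken as lowest concentration giving complete suppression of visible growth.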

[6] = system: Proteus vulgaris; experiment: Antimicrobial activity against Proteus vulgaris ATCC 49132 after 18 to 24 hrs by microbroth dilution method; type: functional; in short: as §1
[7] = system: Staphylococcus aureus; experiment: Antimicrobial activity against Staphylococcus aureus ATCC 11632 after 18 to 24 hrs by microbroth dilution method; type: functional; in short: as §1
[8] = system: Vibrio alginolyticus; experiment: Antimicrobial activity against Vibrio alginolyticus ATCC 17749 after 18 to 24 hrs by microbroth dilution method; type: functional; in short: as §1
[9] = system: Shigella boydii; experiment: Antimicrobial activity against Shigella boydii ATCC 9207 after 18 to 24 hrs by microbroth dilution method; type: functional; in short: as §1
[10] = system: Streptococcus sanguinis; experiment: Antimicrobial activity against Streptococcus sanguinis ATCC 10556 after 18 to 24 hrs by microbroth dilution method; type: functional; in short: as §1
[11] = system: Klebsiella pneumoniae; experiment: Antimicrobial activity against Klebsiella pneumoniae ATCC 10031 after 18 to 24 hrs by microbroth dilution method; type: functional; in short: as §1
[12] = system: Bacillus subtilis; experiment: Antimicrobial activity against Bacillus subtilis ATCC 11774 after 18 to 24 hrs by microbroth dilution method; type: functional; in short: as §1
[13] = system: Streptococcus salivarius; experiment: Antimicrobial activity against Streptococcus salivarius ATCC 13419 after 18 to 24 hrs by microbroth dilution method; type: functional; in short: as §1
[14] = system: Candida albicans; experiment: Antimicrobial activity against Candida albicans ATCC 90028 after 18 to 24 hrs by microbroth dilution method; type: functional
In short: (§2)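 Fungal isolates were cultivated in Sabouraud's broth in 96-well microtiter plates, and the suspensions were added to SDB containing varying concentrations of test compound. Plates were incubated at 37 °C for 18–24 h, then read visually with a reading mirror and spectrophotometrically at 450 nm. MIC was taken as the lowest concentration completely suppressing visible growth.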

[15] = system: Cryptococcus neoformans; experiment: Antimicrobial activity against Cryptococcus neoformans ATCC 14116 after 18 to 24 hrs by microbroth dilution method; type: functional; in short: as §2
[16] = system: Pseudomonas aeruginosa; experiment: Antimicrobial activity against Pseudomonas aeruginosa ATCC 10145 after 18 to 24 hrs by microbroth dilution method; type: functional; in short: as §1

Compound: O=C(O)c1cn(C2CC2)c2cc(N3CCNCC3)c(F)cc2c1=O [CIPROFLOXACIN]
- MIC [1]: 2.5 µg/mL (≈ 7.54 µM)
- MIC [2]: 3 µg/mL (≈ 9.05 µM)
- MIC [3]: 8 µg/mL (≈ 24.1 µM)
- MIC [4]: 6 µg/mL (≈ 18.1 µM)
- MIC [5]: 4 µg/mL (≈ 12.1 µM)
- MIC [6]: 3 µg/mL (≈ 9.05 µM)
- MIC [7]: 1 µg/mL (≈ 3.02 µM)
- MIC [8]: 2 µg/mL (≈ 6.04 µM)
- MIC [9]: 2.5 µg/mL (≈ 7.54 µM)
- MIC [10]: 4 µg/mL (≈ 12.1 µM)
- MIC [11]: 1.5 µg/mL (≈ 4.53 µM)
- MIC [12]: 1.5 µg/mL (≈ 4.53 µM)
- MIC [13]: 1.5 µg/mL (≈ 4.53 µM)

Compound: CCn1cc(C(=O)O)c(=O)c2cc(F)c(N3CCN(c4ccccc4C#N)CC3)c(F)c21
- MIC [1]: 1.5 µg/mL (≈ 3.42 µM)
- MIC [3]: 1.5 µg/mL (≈ 3.42 µM)
- MIC [4]: 2.5 µg/mL (≈ 5.7 µM)
- MIC [5]: 1.5 µg/mL (≈ 3.42 µM)
- MIC [6]: 1 µg/mL (≈ 2.28 µM)
- MIC [9]: 2 µg/mL (≈ 4.56 µM)
- MIC [11]: 1 µg/mL (≈ 2.28 µM)
- MIC [12]: 1.5 µg/mL (≈ 3.42 µM)
- MIC [13]: 2.5 µg/mL (≈ 5.7 µM)

Compound: CCn1cc(C(=O)O)c(=O)c2cc(F)c(N3CCC(Br)CC3)c(F)c21
- MIC [1]: 1 µg/mL (≈ 2.41 µM)
- MIC [14]: 415 µg/mL (≈ 999 µM)
- MIC [2]: 1.5 µg/mL (≈ 3.61 µM)
- MIC [3]: 5 µg/mL (≈ 12 µM)
- MIC [15]: 1.03 µg/mL (≈ 2.48 µM)
- MIC [4]: 5 µg/mL (≈ 12 µM)
- MIC [6]: 2.5 µg/mL (≈ 6.02 µM)
- MIC [7]: 5 µg/mL (≈ 12 µM)
- MIC [9]: 1 µg/mL (≈ 2.41 µM)
- MIC [11]: 5 µg/mL (≈ 12 µM)
- MIC [12]: 2.5 µg/mL (≈ 6.02 µM)
- MIC [13]: 2.5 µg/mL (≈ 6.02 µM)

Compound: CCn1cc(C(=O)O)c(=O)c2cc(F)c(N3CCN(c4ccccc4F)CC3)c(F)c21
- MIC [1]: 1.5 µg/mL (≈ 3.48 µM)
- MIC [2]: 1.5 µg/mL (≈ 3.48 µM)
- MIC [3]: 1.5 µg/mL (≈ 3.48 µM)
- MIC [4]: 5 µg/mL (≈ 11.6 µM)
- MIC [6]: 2.5 µg/mL (≈ 5.79 µM)
- MIC [9]: 2 µg/mL (≈ 4.64 µM)
- MIC [11]: 1.5 µg/mL (≈ 3.48 µM)
- MIC [12]: 1.25 µg/mL (≈ 2.9 µM)
- MIC [13]: 1 µg/mL (≈ 2.32 µM)

Compound: CCn1cc(C(=O)O)c(=O)c2cc(F)c(N3CCNCC3)cc21 [NORFLOXACIN]
- MIC [14]: 312 µg/mL (≈ 979 µM)
- MIC [15]: 4.88 µg/mL (≈ 15.3 µM)

Compound: CCn1cc(C(=O)O)c(=O)c2cc(F)c(N3CCN(c4cccc(Cl)c4Cl)CC3)c(F)c21
- MIC [1]: 5 µg/mL (≈ 10.4 µM)
- MIC [14]: 108 µg/mL (≈ 224 µM)
- MIC [2]: 0.5 µg/mL (≈ 1.04 µM)
- MIC [3]: 1.25 µg/mL (≈ 2.59 µM)
- MIC [15]: 2.17 µg/mL (≈ 4.5 µM)
- MIC [4]: 5 µg/mL (≈ 10.4 µM)
- MIC [5]: 5 µg/mL (≈ 10.4 µM)
- MIC [6]: 2.5 µg/mL (≈ 5.18 µM)
- MIC [7]: 1 µg/mL (≈ 2.07 µM)
- MIC [8]: 1 µg/mL (≈ 2.07 µM)
- MIC [9]: 1 µg/mL (≈ 2.07 µM)
- MIC [11]: 1.25 µg/mL (≈ 2.59 µM)
- MIC [12]: 5 µg/mL (≈ 10.4 µM)
- MIC [13]: 2.5 µg/mL (≈ 5.18 µM)

Compound: CCn1cc(C(=O)O)c(=O)c2cc(F)c(N3CCC(CO)CC3)c(F)c21
- MIC [1]: 2.5 µg/mL (≈ 6.82 µM)
- MIC [14]: 183 µg/mL (≈ 500 µM)
- MIC [2]: 1 µg/mL (≈ 2.73 µM)
- MIC [3]: 1.25 µg/mL (≈ 3.41 µM)
- MIC [15]: 4.19 µg/mL (≈ 11.4 µM)
- MIC [4]: 1.25 µg/mL (≈ 3.41 µM)
- MIC [5]: 5 µg/mL (≈ 13.6 µM)
- MIC [6]: 1.25 µg/mL (≈ 3.41 µM)
- MIC [7]: 1.25 µg/mL (≈ 3.41 µM)
- MIC [8]: 1 µg/mL (≈ 2.73 µM)
- MIC [9]: 0.5 µg/mL (≈ 1.36 µM)
- MIC [10]: 2 µg/mL (≈ 5.46 µM)
- MIC [16]: 1.5 µg/mL (≈ 4.09 µM)
- MIC [11]: 2.5 µg/mL (≈ 6.82 µM)
- MIC [12]: 1 µg/mL (≈ 2.73 µM)
- MIC [13]: 1.25 µg/mL (≈ 3.41 µM)

Compound: CCn1cc(C(=O)O)c(=O)c2cc(F)c(N3CCC(NC)CC3)c(F)c21
- MIC [1]: 2.5 µg/mL (≈ 6.84 µM)
- MIC [2]: 2 µg/mL (≈ 5.47 µM)
- MIC [3]: 0.5 µg/mL (≈ 1.37 µM)
- MIC [15]: 1.82 µg/mL (≈ 4.98 µM)
- MIC [4]: 1.25 µg/mL (≈ 3.42 µM)
- MIC [5]: 5 µg/mL (≈ 13.7 µM)
- MIC [6]: 1.25 µg/mL (≈ 3.42 µM)
- MIC [7]: 2.5 µg/mL (≈ 6.84 µM)
- MIC [8]: 2.5 µg/mL (≈ 6.84 µM)
- MIC [9]: 1 µg/mL (≈ 2.74 µM)
- MIC [10]: 2 µg/mL (≈ 5.47 µM)
- MIC [16]: 1 µg/mL (≈ 2.74 µM)
- MIC [11]: 5 µg/mL (≈ 13.7 µM)
- MIC [12]: 1.25 µg/mL (≈ 3.42 µM)
- MIC [13]: 2.5 µg/mL (≈ 6.84 µM)

Compound: CCn1cc(C(=O)O)c(=O)c2cc(F)c(N3CCC(C)CC3)c(F)c21
- MIC [1]: 1 µg/mL (≈ 2.85 µM)
- MIC [3]: 1.5 µg/mL (≈ 4.28 µM)
- MIC [4]: 2.5 µg/mL (≈ 7.14 µM)
- MIC [6]: 1 µg/mL (≈ 2.85 µM)
- MIC [11]: 1.5 µg/mL (≈ 4.28 µM)
- MIC [12]: 5 µg/mL (≈ 14.3 µM)
- MIC [13]: 2.5 µg/mL (≈ 7.14 µM)

Compound: CCn1cc(C(=O)O)c(=O)c2cc(F)c(N3CCN(Cc4ccccc4)CC3)c(F)c21
- MIC [1]: 1.5 µg/mL (≈ 3.51 µM)
- MIC [2]: 1.5 µg/mL (≈ 3.51 µM)
- MIC [3]: 1.5 µg/mL (≈ 3.51 µM)
- MIC [4]: 1.5 µg/mL (≈ 3.51 µM)
- MIC [5]: 1 µg/mL (≈ 2.34 µM)
- MIC [9]: 1.5 µg/mL (≈ 3.51 µM)
- MIC [11]: 1 µg/mL (≈ 2.34 µM)
- MIC [13]: 2.5 µg/mL (≈ 5.85 µM)

Compound: CCn1cc(C(=O)O)c(=O)c2cc(F)c(N3CCC(N4CCCCC4)CC3)c(F)c21
- MIC [1]: 2.5 µg/mL (≈ 5.96 µM)
- MIC [2]: 0.5 µg/mL (≈ 1.19 µM)
- MIC [3]: 2.5 µg/mL (≈ 5.96 µM)
- MIC [4]: 1.25 µg/mL (≈ 2.98 µM)
- MIC [5]: 1 µg/mL (≈ 2.38 µM)
- MIC [6]: 1.25 µg/mL (≈ 2.98 µM)
- MIC [7]: 2.5 µg/mL (≈ 5.96 µM)
- MIC [9]: 1 µg/mL (≈ 2.38 µM)
- MIC [11]: 2.5 µg/mL (≈ 5.96 µM)
- MIC [13]: 2.5 µg/mL (≈ 5.96 µM)

Compound: CCn1cc(C(=O)O)c(=O)c2cc(F)c(N3CCN(c4ccc(F)cc4)CC3)c(F)c21
- MIC [1]: 1.5 µg/mL (≈ 3.48 µM)
- MIC [3]: 1.5 µg/mL (≈ 3.48 µM)
- MIC [4]: 1.25 µg/mL (≈ 2.9 µM)
- MIC [6]: 2.5 µg/mL (≈ 5.79 µM)
- MIC [9]: 2 µg/mL (≈ 4.64 µM)
- MIC [11]: 1.5 µg/mL (≈ 3.48 µM)
- MIC [12]: 2.5 µg/mL (≈ 5.79 µM)
- MIC [13]: 1.5 µg/mL (≈ 3.48 µM)

Compound: CCn1cc(C(=O)O)c(=O)c2cc(F)c(N3CCN(c4ccccc4)CC3)c(F)c21
- MIC [1]: 1.5 µg/mL (≈ 3.63 µM)
- MIC [14]: 413 µg/mL (≈ 1000 µM)
- MIC [4]: 1.5 µg/mL (≈ 3.63 µM)
- MIC [6]: 1.5 µg/mL (≈ 3.63 µM)
- MIC [7]: 1 µg/mL (≈ 2.42 µM)
- MIC [11]: 2 µg/mL (≈ 4.84 µM)
- MIC [12]: 5 µg/mL (≈ 12.1 µM)
- MIC [13]: 1 µg/mL (≈ 2.42 µM)
